We go through 25 compounds from ChEMBL document CHEMBL1145834, “Novel selective hindlimb vasodilators: synthesis and biological activity of 1-acyl-4-aminopiperidine derivatives” (2003).

Assay type in all cases: functional, Canis lupus familiaris
For experiment [1], the species on record is Canis familiaris. Put plainly: Vasodilatory activity (at 100 nmol) relative to nifedipine (at 10 nmol) by coronary artery blood flow (CBF) in isolated blood perfused canine heart preparations. The procedure, abridged: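 The canine heart was isolated after pentobarbital (30 mg/kg iv), heparin (500 U/kg) and exsanguination. A septum–papillary muscle preparation was perfused with donor-dog blood via the anterior septal artery at constant 100 mmHg. It was preloaded to 2 g and paced at 120/min with 5 ms pulses at 1.2× threshold. Septal artery flow was read by electromagnetic flowmeter as CBF, and drugs were given intra-arterially. Ratio = effect of test compound (100 nmol) / effect of nifedipine (10 nmol). Means ± SE, n = 3 or 1.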

Experiment [2] is filed under the species Canis familiaris. Put plainly: Vasodilatory activity (at 10 nmol) relative to nifedipine (at 1 nmol) by femoral artery blood flow (FBF) in autoperfused canine femoral artery preparations. An outline of the steps:
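Dogs were anesthetized with pentobarbital (30 mg/kg iv, then 4 mg/kg/h infusion) and heparinized (700 U/kg, then 100 U/kg/h). The right femoral artery was autoperfused with carotid blood at 90 mL/min by pump. Flow was read by electromagnetic flowmeter in the circuit, and drugs were given intra-arterially by microsyringe. Ratio = effect of test compound (10 nmol) / effect of nifedipine (1 nmol). Means ± SE, n = 3 or 1.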

In experiment [3] the test system is Canis familiaris. Put plainly: Cardiovascular effect upon femoral artery blood flow(FBF) in anesthetized open-chest dogs at a dose of 10 ug/ kg administered intravenously. An outline of the steps: (§1)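 Mongrel dogs anesthetized with pentobarbital sodium 30 mg/kg, open chest. Parameters allowed to stabilize, then drug given as single 10 μg/kg iv dose via femoral vein cannula. FBF and CBF expressed as % change from predose value; BP as change from predose value. Means ± SE, n = 3.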

Experiment [4] relates to Canis familiaris. Put plainly: Cardiovascular effect upon blood pressure(BP) in anesthetized open-chest dogs at a dose of 10 ug/ kg administered intravenously. The procedure, abridged:
as §1

The test system of experiment [5] is Canis familiaris. Put plainly: Cardiovascular effect upon coronary artery blood flow(CBF) in anesthetized open-chest dogs at a dose of 10 ug/ kg administered intravenously. The procedure, abridged:
as §1

Consider `CCC(=O)Nc1c(C)cc(C(=O)N2CCC(N(C)CCc3ccccc3)CC2)cc1[N+](=O)[O-]`, for which the “CBF Ratio” value in experiment [1] was 0.09. Also, the “FBF Ratio” value in experiment [2] is 0.24.

In the case of `CCc1cc(C(=O)N2CCC(N(C)CCc3ccccc3)CC2)cc2c1NC(=O)CC2.O=C(O)C(=O)O`, in experiment [3], the FBF % change is given as 54. The BP in experiment [4] is reported as -26 mmHg. In experiment [1], the “CBF Ratio” value was 0.18. The CBF % change in experiment [5] came out at 15. Besides, the “FBF Ratio” value in experiment [2] is recorded as 1.07.

`Cc1cc2c(cc1C(=O)N1CCC(N(C)CCc3ccccc3)CC1)CCC(=O)N2.O=C(O)C(=O)O`: the FBF % change in experiment [3] is recorded as 41. Besides, the BP in experiment [4] was -13 mmHg. For the same compound, in experiment [1], the “CBF Ratio” value is reported as 0.02. The same compound yielded a CBF % change in experiment [5] of 11. Also, the “FBF Ratio” value in experiment [2] was 3.01.

In experiment [3], `CCc1cc(C(=O)N2CCC(N(C)CCc3ccccc3)CC2)cc2ccc(O)nc12.O=C(O)C(=O)O` yielded an FBF % change of 78. For the same compound, the BP in experiment [4] was -22 mmHg. Besides, the “CBF Ratio” value in experiment [1] is recorded as 0.18. The same compound showed a CBF % change in experiment [5] of 26. Also, in experiment [2], the “FBF Ratio” value worked out at 0.96.

With `COc1cc2nc(O)ccc2cc1C(=O)N1CCC(N(C)CCc2ccccc2)CC1`, in experiment [3], the FBF % change is reported as 26. The compound further showed a BP in experiment [4] of -9 mmHg. Further, the CBF Ratio in experiment [1] worked out at 0.04. In addition, the CBF % change in experiment [5] came to 7. Moreover, the “FBF Ratio” value in experiment [2] was 1.07.

Consider `CN(CCc1ccccc1)C1CCN(C(=O)c2cc3c(c([N+](=O)[O-])c2)NC(=O)CC3)CC1`, for which the “CBF Ratio” value in experiment [1] turned out to be 0.28. The “FBF Ratio” value in experiment [2] came to 0.68.

Take `CN(CCc1ccccc1)C1CCN(C(=O)c2ccc3c(c2)NC(=O)CC3)CC1`: in experiment [1], the “CBF Ratio” value worked out at 0.07. Also, the “FBF Ratio” value in experiment [2] was determined as 0.19.

`CCC(=O)Nc1ccc(C(=O)N2CCC(N(C)CCc3ccccc3)CC2)cc1` had an FBF % change in experiment [3] of 38. The BP in experiment [4] is -7 mmHg. In addition, the “CBF Ratio” value in experiment [1] turned out to be 0.02. Also, the CBF % change in experiment [5] stood at 5. In addition, the “FBF Ratio” value in experiment [2] is recorded as 1.23.

For `CCC(=O)Nc1cc(C)c(C(=O)N2CCC(N(C)CCc3ccccc3)CC2)cc1C.Cl`, the “CBF Ratio” value in experiment [1] is on record as 0. Moreover, in experiment [2], the “FBF Ratio” value stood at 0.49.

Take `CN(CCc1ccccc1)C1CCN(C(=O)C2CC(=O)Nc3ccccc32)CC1.Cl` (stereo not drawn): the FBF % change in experiment [3] is on record as 101. In experiment [4], this compound came in with a BP of -15 mmHg. Also, in experiment [1], the “CBF Ratio” value came to 0.01. Further, the CBF % change in experiment [5] was found to be 13. The “FBF Ratio” value in experiment [2] is reported as 0.85.

For `CN(CCc1ccccc1)C1CCN(C(=O)c2cccc3c2NC(=O)CC3)CC1.Cl`, the “CBF Ratio” value in experiment [1] was found to be 0.09. The “FBF Ratio” value in experiment [2] is 0.62.

As for `CCC(=O)Nc1c(C)cc(C(=O)N2CCC(N(C)CCc3ccccc3)CC2)cc1OC.Cl`, the “FBF Ratio” value in experiment [3] turned out to be 48; in experiment [2], 0.7. For the same compound, the BP in experiment [4] was -14 mmHg. Further, the “CBF Ratio” value in experiment [1] amounted to 0; in experiment [5] it was 11.

`Cc1cc(C(=O)N2CCC(N(C)CCc3ccccc3)CC2)cc2c1NC(=O)CC2.Cl` registered an FBF % change in experiment [3] of 32. This compound also displayed a BP in experiment [4] of -26 mmHg. The “CBF Ratio” value in experiment [1] is reported as 0.14. The compound further came in with a CBF % change in experiment [5] of 13. The “FBF Ratio” value in experiment [2] worked out at 0.67.

Consider `CCC(=O)Nc1ccc(C(=O)N2CCC(N(C)CCc3ccccc3)CC2)c(C)c1C.Cl`, for which the “CBF Ratio” value in experiment [1] amounted to 0. The “FBF Ratio” value in experiment [2] is listed as 0.43.

In experiment [3], `CN(CCc1ccccc1)C1CCN(C(=O)c2ccc3c(c2)CCC(=O)N3)CC1.Cl` yielded an FBF % change of 38. In experiment [4], this compound gave a BP of -9 mmHg. Further, in experiment [1], the “CBF Ratio” value was 0. The same compound showed a CBF % change in experiment [5] of 11. Also, the “FBF Ratio” value in experiment [2] was determined as 1.64.

As for `CN(CCc1ccccc1)C1CCN(C(=O)c2cccc3nc(O)ccc23)CC1.Cl`, the “CBF Ratio” value in experiment [1] amounted to 0.01. Further, the “FBF Ratio” value in experiment [2] came to 0.32.

The compound `CC(C)c1cc(C(=O)N2CCC(N(C)CCc3ccccc3)CC2)cc2c1NC(=O)CC2.Cl` came in with an FBF % change in experiment [3] of 73. In experiment [4], the BP is listed as -19 mmHg. Further, the “CBF Ratio” value in experiment [1] is 0.25. Further, the CBF % change in experiment [5] is recorded as 15. Also, the “FBF Ratio” value in experiment [2] is 1.13.

Take `COc1cc(C(=O)N2CCC(N(C)CCc3ccccc3)CC2)cc2ccc(O)nc12.Cl`: the FBF % change in experiment [3] is 55. This compound displayed a BP in experiment [4] of -10 mmHg. In addition, the “CBF Ratio” value in experiment [1] was 0.04. In experiment [5], this compound had a CBF % change of 10. In addition, in experiment [2], the “FBF Ratio” value was 1.36.

For the compound `CCC(=O)Nc1ccc(C(=O)N2CCC(N(C)CCc3ccccc3)CC2)cc1Cl.Cl`, the “CBF Ratio” value in experiment [1] came out at 0.16. In experiment [2], the “FBF Ratio” value amounted to 1.71.

Consider `CCC(=O)Nc1c(C)cc(C(=O)N2CCC(N(C)CCc3ccccc3)CC2)cc1Cl.Cl`, for which the “CBF Ratio” value in experiment [1] is recorded as 0.08. Besides, in experiment [2], the “FBF Ratio” value was 0.1.

On to `CCC(=O)Nc1ccc(C(=O)N2CCC(N(C)CCc3ccccc3)CC2)cc1[N+](=O)[O-].Cl`, for which the “CBF Ratio” value in experiment [1] is 0.26. Moreover, the “FBF Ratio” value in experiment [2] was 0.29.

For `CCCc1cc(C(=O)N2CCC(N(C)CCc3ccccc3)CC2)cc2ccc(O)nc12.Cl`, the FBF % change in experiment [3] was 67. Besides, the BP in experiment [4] is listed as -22 mmHg. For the same compound, the “CBF Ratio” value in experiment [1] is reported as 0.35. In experiment [5], the CBF % change came out at 8. Besides, the “FBF Ratio” value in experiment [2] was 1.61.

Take `CN(CCc1ccccc1)C1CCN(C(=O)c2cc([N+](=O)[O-])c3nc(O)ccc3c2)CC1.Cl`: the FBF % change in experiment [3] is listed as 32. The BP in experiment [4] is recorded as -21 mmHg. The “CBF Ratio” value in experiment [1] came to 1.15. The same compound registered a CBF % change in experiment [5] of 9. Besides, the “FBF Ratio” value in experiment [2] worked out at 1.6.

As for `COc1cc2c(cc1C(=O)N1CCC(N(C)CCc3ccccc3)CC1)CCC(=O)N2.Cl`, the FBF % change in experiment [3] is 26. In experiment [4], the BP is -8 mmHg. Besides, the “CBF Ratio” value in experiment [1] turned out to be 0. Besides, in experiment [5], the CBF % change was found to be 8. Also, in experiment [2], the “FBF Ratio” value worked out at 1.98.

In experiment [3], `COC(=O)C1=C(C)NC(C)=C(C(=O)OC)C1c1ccccc1[N+](=O)[O-]` [NIFEDIPINE] gave an FBF % change of -28. The compound also came in with a BP in experiment [4] of -37 mmHg. Further, the CBF % change in experiment [5] came out at 104.
